Experimental findings from ChEMBL document CHEMBL4765368, “Structure guided design and synthesis of furyl thiazolidinedione derivatives as inhibitors of GLUT 1 and GLUT 4, and evaluation of their anti-leukemic potential” (Eur J Med Chem, 2020) are described below.

This data set concerns HS27. As to the kind of experiment: Cytotoxicity against human HS27 cells assessed as cell death at 100 uM measured after 48 hrs by Hoechst 33342/propidium iodide staining based imaging analysis relative to control. The note with it: hs27, 48 h. A digest of the protocol: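 HS-27 fibroblasts in DMEM with 10% FBS and penicillin/streptomycin at 37 °C, 5% CO2, seeded at 3,000 cells/well. Treated 48 h with DMSO-dissolved compound (0.5–100 µM range) in quadruplicate. Hoechst 33342 and PI were added 2 h before imaging, and Hoechst/PI-colocalised nuclei were scored as dead. Controls were DMSO vehicle, H2O2 and untreated cells.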

Regarding `O=C(CN1C(=O)S/C(=C/c2ccco2)C1=O)Nc1ccc(Cl)c(Cl)c1`, the Activity was 27.32%.
